Results on eight molecules are retold here after ChEMBL document CHEMBL1123539, “[p-[(Thienylcarbonyl)amino]phenoxy]propanolamines derivatives as diuretic and beta-adrenergic receptor blocking agents” (1986).

A word on the ED50: it is the dose at which the effect has come halfway, by size or by number of responders.

SMILES strings stand for the structures.

In experiment [1] the test system is Rattus norvegicus. Put plainly: Compound was tested for oral salidiuretic activity (control/drug treatment value) in rats expressed as urinary output. at a dose of 64 mg/kg; 10.33/9.33. Format: functional, Urine.
The subject of experiment [2] is Rattus norvegicus. Put plainly: Compound was tested for oral salidiuretic activity (control/drug treatment value) in rats expressed in Na+, mequiv/6 hr at a dose of 64 mg/kg; 0.140/0.355. Format: functional, Urine.
For experiment [3], the target named is Beta-1 adrenergic receptor (Homo sapiens) (UniProt P08588). As to conditions: Canis lupus familiaris.
Chain of Beta-1 adrenergic receptor (Homo sapiens) (P08588 whole entry, looked up): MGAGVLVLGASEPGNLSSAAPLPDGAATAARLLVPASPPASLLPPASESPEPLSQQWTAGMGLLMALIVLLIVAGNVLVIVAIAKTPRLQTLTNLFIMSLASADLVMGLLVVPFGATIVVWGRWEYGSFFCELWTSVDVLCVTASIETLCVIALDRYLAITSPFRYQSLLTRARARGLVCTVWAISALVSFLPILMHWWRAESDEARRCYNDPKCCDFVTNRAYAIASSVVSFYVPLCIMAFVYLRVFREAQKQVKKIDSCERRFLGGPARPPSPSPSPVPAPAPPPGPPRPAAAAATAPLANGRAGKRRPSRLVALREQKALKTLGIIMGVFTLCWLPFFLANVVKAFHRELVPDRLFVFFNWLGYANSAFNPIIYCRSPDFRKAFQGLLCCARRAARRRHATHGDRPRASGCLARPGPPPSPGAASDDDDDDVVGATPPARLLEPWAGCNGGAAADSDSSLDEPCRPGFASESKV
Experiment [4] has as its target Beta-2 adrenergic receptor (Canis lupus familiaris) (UniProt P54833).
For experiment [5], the system named is Rattus norvegicus. The experiment in a line: Compound was tested for oral salidiuretic activity (control/drug treatment value) in rats expressed as urinary output. at a dose of 128 mg/kg; 8.72/8.15. Type of experiment: functional, Urine.
The subject of experiment [6] is Rattus norvegicus. The experiment in a line: Compound was tested for oral salidiuretic activity (control/drug treatment value) in rats expressed in Na+, mequiv/6 hr at a dose of 128 mg/kg; 0.163/0.139. Type of experiment: functional, Urine.
Experiment [7] relates to Rattus norvegicus. Put plainly: Compound was tested for oral salidiuretic activity (control/drug treatment value) in rats expressed in Na+, mequiv/6 h at a dose of 128 mg/kg; 0.102/0.380. Type of experiment: functional, Urine.
The subject of experiment [8] is Rattus norvegicus. The experiment in a line: Compound was tested for oral salidiuretic activity (control/drug treatment value) in rats expressed as urinary output. at a dose of 128 mg/kg; 8.72/8.02. Format: functional, Urine.
Experiment [9] concerns Rattus norvegicus. Put plainly: Compound was tested for oral salidiuretic activity (control/drug treatment value) in rats expressed in Na+, mequiv/6 hr at a dose of 128 mg/kg; 0.163/0.133. Format: functional, Urine.
The test system of experiment [10] is Rattus norvegicus. Put plainly: Compound was tested for oral salidiuretic activity (control/drug treatment value) in rats expressed in Na+, mequiv/6 h at a dose of 128 mg/kg; 0.210/0.796. Type of experiment: functional, Urine.
For experiment [11], the system named is Rattus norvegicus. Put plainly: Compound was tested for oral salidiuretic activity (control/drug treatment value) in rats expressed as urinary output. at a dose of 128 mg/kg; 7.33/10.83. Type of experiment: functional, Urine.
Experiment [12] concerns Rattus norvegicus. Put plainly: Compound was tested for oral salidiuretic activity (control/drug treatment value) in rats expressed as urinary output. at a dose of 16 mg/kg; 7.33/9.75. Format: functional, Urine.
Experiment [13] has as its system Rattus norvegicus. The experiment in a line: Compound was tested for oral salidiuretic activity (control/drug treatment value) in rats expressed as urinary output. at a dose of 32 mg/kg; 7.33/9.17. Type of experiment: functional, Urine.
For experiment [14], the system named is Rattus norvegicus. The experiment in a line: Compound was tested for oral salidiuretic activity (control/drug treatment value) in rats expressed as urinary output. at a dose of 64 mg/kg; 7.33/10. Format: functional, Urine.
Experiment [15] concerns Rattus norvegicus. Put plainly: Compound was tested for oral salidiuretic activity (control/drug treatment value) in rats expressed in Na+, mequiv/6 h at a dose of 128 mg/kg; 0.205/0.712. Format: functional, Urine.
For experiment [16], the system named is Rattus norvegicus. The experiment in a line: Compound was tested for oral salidiuretic activity (control/drug treatment value) in rats expressed in Na+, mequiv/6 hr at a dose of 32 mg/kg; 0.205/0.358. Format: functional, Urine.
In experiment [17] the test system is Rattus norvegicus. Put plainly: Compound was tested for oral salidiuretic activity (control/drug treatment value) in rats expressed in Na+, mequiv/6 h at a dose of 64 mg/kg; 0.205/0.514. Type of experiment: functional, Urine.
For experiment [18], the system named is Rattus norvegicus. The experiment in a line: Compound was tested for oral salidiuretic activity (control/drug treatment value) in rats expressed as urinary output. at a dose of 128 mg/kg; 7.33/11.50. Format: functional, Urine.
The subject of experiment [19] is Rattus norvegicus. The experiment in a line: Compound was tested for oral salidiuretic activity (control/drug treatment value) in rats expressed in Na+, mequiv/6 hr at a dose of 16 mg/kg; 0.205/0.350. Format: functional, Urine.
The target in experiment [20] is Beta-1 adrenergic receptor (Homo sapiens) (UniProt P08588). The experiment in a line: Compound was tested for beta-1 adrenergic receptor blocking activity in dogs. As to conditions: Canis lupus familiaris; target entry is the homologue from another species.
The test system of experiment [21] is Rattus norvegicus. Put plainly: Compound was tested for oral salidiuretic activity (control/drug treatment value) in rats expressed as urinary output. at a dose of 16 mg/kg; 6.42/9. Format: functional, Urine.
In experiment [22] the test system is Rattus norvegicus. The experiment in a line: Compound was tested for oral salidiuretic activity (control/drug treatment value) in rats expressed as urinary output. at a dose of 32 mg/kg; 6.42/9.83. Format: functional, Urine.
Experiment [23] concerns Rattus norvegicus. Put plainly: Compound was tested for oral salidiuretic activity (control/drug treatment value) in rats expressed as urinary output. at a dose of 32 mg/kg at 0-2h; 7.42/9.64. Format: functional, Urine.
Experiment [24] has as its system Rattus norvegicus. Put plainly: Compound was tested for oral salidiuretic activity (control/drug treatment value) in rats expressed as urinary output. at a dose of 32 mg/kg at 0-4 h; 9.02/11.67. Format: functional, Urine.
Experiment [25] has as its system Rattus norvegicus. The experiment in a line: Compound was tested for oral salidiuretic activity (control/drug treatment value) in rats expressed as urinary output. at a dose of 32 mg/kg at 0-6 h; 9.99/13.01. Format: functional, Urine.
In experiment [26] the test system is Rattus norvegicus. The experiment in a line: Compound was tested for oral salidiuretic activity (control/drug treatment value) in rats expressed as urinary output. at a dose of 64 mg/kg; 6.42/11.25. Format: functional, Urine.
Experiment [27] has as its system Rattus norvegicus. The experiment in a line: Compound was tested for oral salidiuretic activity (control/drug treatment value) in rats expressed in Na+, mequiv/6 hr at a dose of 128 mg/kg;. 207/1.364. Format: functional, Urine.
Experiment [28] has as its system Rattus norvegicus. The experiment in a line: Compound was tested for oral salidiuretic activity (control/drug treatment value) in rats expressed as urinary output. at a dose of 128 mg/kg; 6.42/15.08. Format: functional, Urine.
The test system of experiment [29] is Rattus norvegicus. The experiment in a line: Compound was tested for oral salidiuretic activity (control/drug treatment value) in rats expressed in Na+, mequiv/6 hr at a dose of 32 mg/kg; 0.207/0.626. Type of experiment: functional, Urine.
In experiment [30] the test system is Rattus norvegicus. The experiment in a line: Compound was tested for oral salidiuretic activity (control/drug treatment value) in rats expressed in Na+, mequiv/6 hr at a dose of 32 mg/kg; 0.259/0.680. Type of experiment: functional, Urine.
Experiment [31] deals with Rattus norvegicus. The experiment in a line: Compound was tested for oral salidiuretic activity (control/drug treatment value) in rats expressed in Na+, mequiv/6 hr at a dose of 64 mg/kg; 0.207/0.766. Format: functional, Urine.
The test system of experiment [32] is Rattus norvegicus. The experiment in a line: Compound was tested for oral salidiuretic activity (control/drug treatment value) in rats expressed in Na+, mequiv/6 hr at a dose of 16 mg/kg; 0.207/0.554. Format: functional, Urine.
For experiment [33], the target named is Beta-2 adrenergic receptor (Canis lupus familiaris) (UniProt P54833). The experiment in a line: The compound was tested for beta-2 adrenergic receptor blocking activity in dogs. A digest of the protocol: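 In two dogs, drugs were injected via a cannulated saphenous vein, with increasing doses given every 30 min and each animal used once per substance. Isoproterenol-induced changes in diastolic arterial pressure after each dose were compared with isoproterenol control responses to calculate percent blockade. ID50 (50% inhibition) was estimated from the dose-response curve.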
Chain of Beta-2 adrenergic receptor (Canis lupus familiaris) (P54833 whole entry, looked up): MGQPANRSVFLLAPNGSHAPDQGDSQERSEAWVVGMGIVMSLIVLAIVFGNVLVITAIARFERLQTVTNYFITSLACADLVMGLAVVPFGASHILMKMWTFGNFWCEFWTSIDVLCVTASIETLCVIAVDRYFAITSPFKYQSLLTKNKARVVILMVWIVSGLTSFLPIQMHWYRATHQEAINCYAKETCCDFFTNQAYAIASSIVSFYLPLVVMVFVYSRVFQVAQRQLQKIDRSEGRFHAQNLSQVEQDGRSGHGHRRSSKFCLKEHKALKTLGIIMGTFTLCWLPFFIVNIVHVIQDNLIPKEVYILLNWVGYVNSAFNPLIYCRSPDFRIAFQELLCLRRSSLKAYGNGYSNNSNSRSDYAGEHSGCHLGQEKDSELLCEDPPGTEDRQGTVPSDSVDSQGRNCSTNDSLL

For experiment [34], the target named is Beta-1 adrenergic receptor (Homo sapiens) (UniProt P08588). The experiment in a line: Compound was tested for beta-1 adrenergic receptor blocking activity in conscious rats after 1 hr. As to conditions: Rattus norvegicus; target entry is the homologue from another species.
Experiment [35] has the same target. The experiment in a line: Compound was tested for beta-1 adrenergic receptor blocking activity in conscious rats after 5 hr. As to conditions: Rattus norvegicus; target entry is the homologue from another species.
Experiment [36] has as its target Beta-2 adrenergic receptor (Rattus norvegicus) (UniProt P10608). The experiment in a line: The compound was tested for beta-2 adrenergic receptor blocking activity in conscious rats after 1 hr.
Experiment [37] concerns Rattus norvegicus. Put plainly: Compound was tested for oral salidiuretic activity (control/drug treatment value) in rats expressed as urinary output. at a dose of 128 mg/kg; 8.42/6.75. Type of experiment: functional, Urine.
The subject of experiment [38] is Rattus norvegicus. Put plainly: Compound was tested for oral salidiuretic activity (control/drug treatment value) in rats expressed in Na+, mequiv/6 hr at a dose of 128 mg/kg; 0.186/0.243. Type of experiment: functional, Urine.

Chain of Beta-2 adrenergic receptor (Rattus norvegicus) (P10608 whole entry, looked up): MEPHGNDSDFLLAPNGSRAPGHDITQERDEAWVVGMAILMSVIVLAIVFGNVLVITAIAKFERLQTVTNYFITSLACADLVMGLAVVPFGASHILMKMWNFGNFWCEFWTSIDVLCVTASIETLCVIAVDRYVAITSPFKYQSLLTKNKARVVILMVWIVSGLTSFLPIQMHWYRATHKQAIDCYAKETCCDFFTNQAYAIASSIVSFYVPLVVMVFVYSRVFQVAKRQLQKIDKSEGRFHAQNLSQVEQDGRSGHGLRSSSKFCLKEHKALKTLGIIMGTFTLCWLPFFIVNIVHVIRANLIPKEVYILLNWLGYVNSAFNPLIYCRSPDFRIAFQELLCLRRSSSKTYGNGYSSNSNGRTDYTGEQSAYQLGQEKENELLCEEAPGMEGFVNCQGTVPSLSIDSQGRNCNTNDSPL

On to `CC(C)(C)NCC(O)COc1ccc(NC(=O)c2cccs2)cc1Cl` (stereo unspecified), for which the results for the Activity with Rattus norvegicus [1] and in the experiment with Rattus norvegicus [2] were 10.33 mL and 0.14, respectively. In addition, the ID50 turned out to be 0.014 mg/kg in [3] and 0.4 mg/kg in experiment [4].

In the case of `CCOC(=O)c1cc(NC(=O)Cc2cccs2)ccc1OCC(O)CNC(C)C` (stereo unspecified), the treated urinary output with Rattus norvegicus [5] is 8.15 mL. Besides, the Activity in the experiment with Rattus norvegicus [6] amounted to 0.163.

Take `CC(C)(C)NCC(O)COc1ccc(NC(=O)c2cccs2)cc1C#N` (stereo unspecified): the Activity in the experiment with Rattus norvegicus [7] is on record as 0.102. The ID50 in experiment [3] is 0.022 mg/kg; in experiment [4], 0.55 mg/kg.

On to `CCOC(=O)c1cc(NC(=O)Cc2ccsc2)ccc1OCC(O)CNC(C)C` (stereo unspecified), for which the Activity in the experiment on Rattus norvegicus [8] was determined as 8.72 mL; in the experiment on Rattus norvegicus [9], 0.163. Also, the ID50 was 0.02 mg/kg in experiment [3] and greater than 1 mg/kg in experiment [4].

Regarding `CCCOC(=O)c1cc(NC(=O)c2cccs2)ccc1OCC(O)CNC(C)C` (stereo unspecified), the Activity in the experiment with Rattus norvegicus [10] was found to be 0.21; in the experiment on Rattus norvegicus [11], 7.33 mL.

`CCOC(=O)c1cc(NC(=O)c2cccs2)ccc1OCC(O)CNC(C)C` (stereo unspecified): the Activity was 7.33 mL in the experiment on Rattus norvegicus [12]; 7.33 mL with Rattus norvegicus [13]; 7.33 mL in the experiment on Rattus norvegicus [14]; 0.205 in the experiment with Rattus norvegicus [15]; 0.205 in the experiment with Rattus norvegicus [16]; 0.205 in the experiment with Rattus norvegicus [17]. The Activity in the experiment on Rattus norvegicus [18] was 7.33 mL; with Rattus norvegicus [19] it was 0.205. Moreover, the ID50 in experiment [3] came to 0.3 mg/kg; in experiment [4], 0.45 mg/kg.

`CCOC(=O)c1cc(NC(=O)c2cccs2)ccc1OCC(O)CNC(C)(C)C` (stereo unspecified) [TIENOXOLOL]: the ID50 in experiment [20] is 0.065 mg/kg; in experiment [33], greater than 1 mg/kg. Further, the treated urinary output in the experiment on Rattus norvegicus [21] stood at 9 mL; in the experiment on Rattus norvegicus [22], 9.83 mL; with Rattus norvegicus [26], 11.2 mL. The Activity in the experiment on Rattus norvegicus [23] is 7.42 mL; in the experiment on Rattus norvegicus [24] it was 9.02 mL; in the experiment on Rattus norvegicus [25], 9.99 mL; in the experiment on Rattus norvegicus [27], 0.207; in the experiment on Rattus norvegicus [28], 6.42 mL; in the experiment on Rattus norvegicus [29], 0.207. Further, the Activity is recorded as 0.259 with Rattus norvegicus [30], 0.207 in the experiment with Rattus norvegicus [31] and 0.207 in the experiment on Rattus norvegicus [32]. In addition, the ED50 worked out at 0.00176 mg/kg in experiment [34], 0.00179 mg/kg in experiment [35] and 0.00133 mg/kg in [36].

For `CCOC(=O)c1cc(NC(=O)Cc2ccsc2)ccc1OCC(O)CNC(C)(C)C` (stereo unspecified), the Activity with Rattus norvegicus [37] was 8.42 mL; in the experiment on Rattus norvegicus [38] it was 0.186. Besides, the ID50 in experiment [3] came to 0.015 mg/kg; in [4] it was 0.38 mg/kg.
